Experimental data taken from PMC8798225 (Nature, 2021).

Key:
Ubr1 [1] = molecular target: T1, Ubr1 (Saccharomyces cerevisiae, UniProt P19812); assay: In vitro Ubr1-dependent ubiquitination assay; type: biochemical; details: n = 2
How it was run: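 Multi-turnover reaction at 30 °C in 50 mM HEPES pH 7.5, 0.15 M NaCl, 10 mM MgCl2, 5 mM ATP. It contained 0.1 µM Uba1, 4 µM Ubc2, 0.25 µM Ubr1 (wild-type or mutant at the same level), 80 µM Ub and 5 µM substrate. Substrate was Degron or Ub-Degron labelled at an added C-terminal Cys with fluorescein-5-maleimide. Reactions were stopped in SDS sample buffer and resolved by SDS-PAGE with fluorescence imaging.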

Ubc2 = molecular target: T2, Ubc2 (Saccharomyces cerevisiae, UniProt P06104); assay: Accessibility of the catalytic cysteine; type: biochemical; details: fluorescein-5-maleimide, presence or absence of synthetic U2BR peptide; average fluorescence, n = 2
T2 sequence (P06104 1-172): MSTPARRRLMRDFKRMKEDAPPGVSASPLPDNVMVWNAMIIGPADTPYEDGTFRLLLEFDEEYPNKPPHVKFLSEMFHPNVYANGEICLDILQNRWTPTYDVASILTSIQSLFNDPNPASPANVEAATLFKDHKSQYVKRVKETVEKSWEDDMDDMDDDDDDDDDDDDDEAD

Ubr1 [2] = molecular target: T1, Ubr1; assay: Single-turnover pulse-chase Ub transfer, elongation step; type: biochemical; details: 0.5 μM Ubr1, 30 °C, 5 min, n = 2
[3] = molecular target: T3, Ubc2 (Saccharomyces cerevisiae), wild type (Saccharomyces cerevisiae, UniProt P06104 3-152); assay: ITC
T3 sequence: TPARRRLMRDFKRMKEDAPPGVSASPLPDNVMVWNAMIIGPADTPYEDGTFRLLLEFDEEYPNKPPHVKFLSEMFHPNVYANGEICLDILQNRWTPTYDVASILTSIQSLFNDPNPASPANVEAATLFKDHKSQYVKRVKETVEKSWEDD

T1 sequence (P19812 whole entry, one chain of several): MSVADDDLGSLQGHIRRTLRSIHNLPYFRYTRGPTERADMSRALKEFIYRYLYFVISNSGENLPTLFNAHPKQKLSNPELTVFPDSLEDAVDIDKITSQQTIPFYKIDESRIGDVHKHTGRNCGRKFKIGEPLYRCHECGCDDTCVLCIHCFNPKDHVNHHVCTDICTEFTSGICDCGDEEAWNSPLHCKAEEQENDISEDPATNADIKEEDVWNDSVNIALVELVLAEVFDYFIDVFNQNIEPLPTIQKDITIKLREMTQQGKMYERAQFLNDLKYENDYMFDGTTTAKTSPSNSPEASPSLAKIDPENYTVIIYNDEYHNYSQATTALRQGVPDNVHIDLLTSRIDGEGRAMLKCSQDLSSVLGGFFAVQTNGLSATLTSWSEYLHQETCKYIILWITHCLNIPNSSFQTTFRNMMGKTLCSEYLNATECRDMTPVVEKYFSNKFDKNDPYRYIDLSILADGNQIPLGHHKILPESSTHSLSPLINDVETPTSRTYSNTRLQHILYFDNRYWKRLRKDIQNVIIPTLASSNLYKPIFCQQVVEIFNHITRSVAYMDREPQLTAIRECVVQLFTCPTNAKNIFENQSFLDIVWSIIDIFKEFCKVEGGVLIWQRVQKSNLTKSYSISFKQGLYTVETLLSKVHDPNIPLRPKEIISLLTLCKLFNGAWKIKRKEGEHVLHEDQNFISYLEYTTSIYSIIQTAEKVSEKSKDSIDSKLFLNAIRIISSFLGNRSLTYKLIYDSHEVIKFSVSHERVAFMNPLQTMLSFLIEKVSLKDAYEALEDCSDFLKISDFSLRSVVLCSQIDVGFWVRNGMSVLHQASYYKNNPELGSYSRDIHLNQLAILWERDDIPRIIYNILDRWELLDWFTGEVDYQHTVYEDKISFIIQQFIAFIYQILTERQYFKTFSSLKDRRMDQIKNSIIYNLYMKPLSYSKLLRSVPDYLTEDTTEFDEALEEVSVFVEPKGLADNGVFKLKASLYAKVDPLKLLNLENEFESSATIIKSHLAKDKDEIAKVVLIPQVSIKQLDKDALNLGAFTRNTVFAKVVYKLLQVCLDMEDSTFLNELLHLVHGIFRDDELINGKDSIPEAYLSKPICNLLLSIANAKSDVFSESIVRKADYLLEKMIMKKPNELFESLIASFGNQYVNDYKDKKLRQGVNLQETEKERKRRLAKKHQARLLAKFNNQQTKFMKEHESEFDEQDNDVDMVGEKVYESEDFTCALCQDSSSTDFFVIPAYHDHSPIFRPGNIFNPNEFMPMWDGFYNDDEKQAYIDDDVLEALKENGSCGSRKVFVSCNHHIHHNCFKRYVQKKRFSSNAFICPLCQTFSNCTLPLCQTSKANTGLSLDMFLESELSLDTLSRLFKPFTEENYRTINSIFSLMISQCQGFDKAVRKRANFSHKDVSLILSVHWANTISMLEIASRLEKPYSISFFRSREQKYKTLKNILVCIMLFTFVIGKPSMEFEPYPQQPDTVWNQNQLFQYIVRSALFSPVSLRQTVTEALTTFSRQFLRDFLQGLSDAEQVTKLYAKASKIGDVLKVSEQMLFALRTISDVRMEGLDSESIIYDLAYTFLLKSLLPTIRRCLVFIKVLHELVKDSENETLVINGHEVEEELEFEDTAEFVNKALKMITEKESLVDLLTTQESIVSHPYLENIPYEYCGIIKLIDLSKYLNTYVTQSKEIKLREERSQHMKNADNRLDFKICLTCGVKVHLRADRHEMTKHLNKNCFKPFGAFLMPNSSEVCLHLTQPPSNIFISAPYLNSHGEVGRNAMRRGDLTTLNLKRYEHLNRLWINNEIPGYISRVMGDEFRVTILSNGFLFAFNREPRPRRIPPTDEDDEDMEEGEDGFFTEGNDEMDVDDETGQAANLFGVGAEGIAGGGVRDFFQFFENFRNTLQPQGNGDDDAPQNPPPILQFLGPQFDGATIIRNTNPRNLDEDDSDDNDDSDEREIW

With “U2BR peptide: free U2BR peptide (Ubr1 1165-1200), Ubc2 binding region (KERKRRLAKKHQARLLAKFNNQQTKFMKEHESEFDE; UniProt P19812 1165-1200, looked up, fragment)” the “inhibition of polyubiquitination by free U2BR peptide” value (Ubr1 [1]; increasing concentrations of synthetic U2BR peptide) was “inhibited polyubiquitination in a dose-dependent manner” and the “accessibility of the catalytic cysteine (C88) of Ubc2” value (Ubc2) was “decreased”.

“UBLM mutant: Ubr1 Ub binding loop mutant H678A/V679A/L680A/H681A” was tested, and the monoubiquitinated product (Ubr1 [1]; Hs-Type-1 Degron and Type-2 Degron as substrates) was “accumulation of monoubiquitinated product”, the “Ub transfer to Degron versus Ub-Degron” value (Ubr1 [1]; UBLM mutant of Ubr1) was “transferred more Ub to Degron than to Ub-Degron” and the “polyubiquitination of Degron and Ub-Degron (effect of mutation)” value (Ubr1 [1]; fluorescent Degron and Ub-Degron, 30 °C, pH 7.5) was “substantially reduced”. For the same molecule, the “transfer of fluorescent Ub from Ubc2 to Ub-Degron” value (Ubr1 [2]) was “failed to transfer fluorescent Ub from Ubc2 to Ub-Degron”.

B1: Ubc2 (C88S): catalytically inactive Ubc2 (protein)
chain: TPARRRLMRDFKRMKEDAPPGVSASPLPDNVMVWNAMIIGPADTPYEDGTFRLLLEFDEEYPNKPPHVKFLSEMFHPNVYANGEISLDILQNRWTPTYDVASILTSIQSLFNDPNPASPANVEAATLFKDHKSQYVKRVKETVEKSWEDD
modifications: left off: His tag, N-terminal, state not stated
With B1 the “inhibitory effect of pre-mixed inactive Ubc2 on ubiquitination” value (Ubr1 [1]; increasing doses up to 12.5 μM pre-mixed with Ubr1 and Degron, then wild-type Ubc2 at 4 μM) was “Minimal inhibitory effects”.

B2: N65A: N65A mutation of Ubc2 (protein, UniProt P06104 1-172, looked up, variant N65A)
Ubiquitin-conjugating enzyme …: MSTPARRRLMRDFKRMKEDAPPGVSASPLPDNVMVWNAMIIGPADTPYEDGTFRLLLEFDEEYPAKPPHVKFLSEMFHPNVYANGEICLDILQNRWTPTYDVASILTSIQSLFNDPNPASPANVEAATLFKDHKSQYVKRVKETVEKSWEDDMDDMDDDDDDDDDDDDDEAD
For B2, the “amount of polyubiquitinated Degron” value (Ubr1 [1]; Ubc2 N65A mutation) was “increased the amount of polyubiquitinated Degron”.

B3: U2BR peptide (Ubr1 1165-1200) (peptide, UniProt P19812 1165-1200, looked up)
peptide: KERKRRLAKKHQARLLAKFNNQQTKFMKEHESEFDE
Molecule B3 has a Kd [3] of 143 ± 45 nM.
